Measurements gathered from unrelated publications.
Lines come from different studies, so protocols differ.
Target: G protein-coupled receptor kinase 4 (GRK4, Homo sapiens, UniProt P32298)

| SMILES | observed | action | technique | concentration | measurement | value |
| --- | --- | --- | --- | --- | --- | --- |
| COc1cc2ncnc(Nc3ccc(Oc4ccccc4)c(C)c3C)c2cc1OC | enzyme activity | inhibitor |  | 1 µM | inhibition | -4% |
| Cc1sc(C(=O)NC2COC2)cc1-n1cc(NC(=O)Nc2c(F)cccc2Cl)cn1 | enzyme activity | inhibitor |  | 10 µM | remaining activity | 113% |
| O=c1nc(-c2ccccn2)sc2ccccc12 | binding |  | competition with immobilised ligand | 1 µM | remaining binding | 100% |
| O=C(Nc1cnn(-c2csc(C(=O)NC3COC3)c2)c1)Nc1ccccc1Cl | enzyme activity | inhibitor |  | 5 µM | remaining activity | 97% |
| O=C(Nc1ccc(Oc2ccc(F)cc2)cc1)N1CCc2ncccc2[C@H]1c1ccc(F)cc1 | cell-free assay |  | competition with immobilised ligand | 1 µM | remaining binding | 93% |
| O=C1NC(=O)c2cc(Nc3ccc(F)cc3)c(Nc3ccc(F)cc3)cc21 | cell-free assay |  |  | 0.5 µM | remaining signal | 103% |
| Cc1ccc(C(=O)Nc2ccc(CN3CCN(C)CC3)c(C(F)(F)F)c2)cc1C#Cc1cnc2cccnn12 | enzyme activity | inhibitor |  | 23.5 nM | remaining activity | 96% |
| CCCS(=O)(=O)Nc1ccc(F)c(C(=O)c2c[nH]c3ncc(-c4ccc(Cl)cc4)cc23)c1F | enzyme activity | inhibitor |  | 1 µM | inhibition | < 10% |
| CS(=O)(=O)CCNCc1ccc(-c2ccc3ncnc(Nc4ccc(OCc5cccc(F)c5)c(Cl)c4)c3c2)o1 | cell-free assay |  |  | 0.5 µM | remaining signal | 90.3% |
| CC(C)(C)c1nc(-c2cccc(NS(=O)(=O)c3c(F)cccc3F)c2F)c(-c2ccnc(N)n2)s1 | enzyme activity | inhibitor | radiometric | 1 µM | remaining activity | 59% |
| c1ccc(N2CCN(Cc3nc4ccccc4[nH]3)CC2)nc1 | binding |  | competition with immobilised ligand | 1 µM | remaining binding | 100% |
| N#CCCc1ccc2c(c1)-c1[nH]c3ccc([N+](=O)[O-])cc3c1CC(=O)N2 | cell-free assay |  |  | 0.5 µM | remaining signal | 101% |
| Cc1noc([C@H]2C[C@@H](c3ccc(C(F)(F)F)cc3)CN(C(=O)N3CCS(=O)(=O)C3)C2)n1 | cell-free assay |  | competition with immobilised ligand | 1 µM | remaining binding | 99% |
| CN(C)C1CCN(CC#Cc2nn(C3CCCC3)c3nc(NCc4ccccc4)ncc23)C1 (centres unmarked) | enzyme activity | inhibitor | FRET | 10 µM | inhibition | -6% |
